Measurements reported in ChEMBL document CHEMBL1145892, “2-Substitution of adenine nucleotide analogues containing a bicyclo[3.1.0]hexane ring system locked in a northern conformation: enhanced potency as P2Y1 receptor antagonists” (J Med Chem, 2003).

Experiments:
P2Y purinoceptor 1 [1] = target: T1, P2Y purinoceptor 1 (Homo sapiens, UniProt P47900); experiment: Inhibition of [3H]5 binding to P2Y purinoceptor 1 expressed in Sf9 cells
Procedure, shortened: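 Membranes were from Sf9 cells expressing human P2Y1 via recombinant baculovirus. They were incubated 30 min at 4 °C with [3H]5 (~20 nM or 10 nM as stated) across a wide analogue concentration range. Samples were filtered over glass-fiber with ice-cold 10 mM Tris pH 7.5/145 mM NaCl and counted by scintillation. Assays were triplicate, three experiments. Ki = IC50/(1+[L]/Kd), Kd 8 nM.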

P2Y purinoceptor 1 [2] = target: T1, P2Y purinoceptor 1; experiment: Antagonistic activity against P2Y purinoceptor 1; format: functional
Procedure, shortened: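 Human P2Y1 stably expressed in 1321N1 astrocytoma cells, labeled 18–24 h at 37 °C with 1.0 µCi [3H]myo-inositol in inositol-free DMEM. Inositol phosphate accumulation was stimulated by 30 nM 2MeSADP over 10 min at 37 °C with 10 mM LiCl. Total [3H]inositol phosphates were measured by anion exchange. IC50 came from a four-parameter logistic fit; ≥3 experiments, duplicate or triplicate.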

T1 sequence (P47900 whole entry): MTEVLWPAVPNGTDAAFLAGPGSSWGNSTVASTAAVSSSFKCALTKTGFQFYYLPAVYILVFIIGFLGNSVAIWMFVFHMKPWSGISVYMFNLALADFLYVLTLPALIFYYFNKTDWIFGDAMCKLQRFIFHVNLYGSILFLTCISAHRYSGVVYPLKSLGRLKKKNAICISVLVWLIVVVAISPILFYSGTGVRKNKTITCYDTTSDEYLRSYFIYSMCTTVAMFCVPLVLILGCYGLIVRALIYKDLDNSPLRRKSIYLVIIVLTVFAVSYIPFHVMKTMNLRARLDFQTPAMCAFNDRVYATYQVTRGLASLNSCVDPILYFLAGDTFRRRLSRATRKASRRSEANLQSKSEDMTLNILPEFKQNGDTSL

## CNc1nc(Br)nc2c1ncn2C1CC(OP(=O)(O)O)[C@]2(COP(=O)(O)O)C[C@H]12 (stereo partly specified)
P2Y purinoceptor 1 [1]
  Ki: 5.1 nM
P2Y purinoceptor 1 [2]
  IC50: 37 nM

## CCCC/C=C\c1nc(NC)c2ncn([C@H]3C[C@H](OP(=O)(O)O)[C@]4(COP(=O)(O)O)C[C@H]34)c2n1
P2Y purinoceptor 1 [1]
  Ki: 430 nM
P2Y purinoceptor 1 [2]
  IC50: 2400 nM

## CSc1nc(N)c2ncn([C@H]3C[C@H](OP(=O)(O)O)[C@]4(COP(=O)(O)O)C[C@H]34)c2n1
P2Y purinoceptor 1 [1]
  Ki: 863 nM
P2Y purinoceptor 1 [2]
  IC50: 367 nM

## CNc1ncnc2c1ncn2[C@H]1C[C@H](OP(=O)(O)O)[C@]2(COP(=O)(O)O)C[C@H]12
P2Y purinoceptor 1 [1]
  Ki: 17.6 nM
P2Y purinoceptor 1 [2]
  IC50: 157 nM

## CNc1nc(Cl)nc2c1ncn2[C@H]1C[C@H](OP(=O)(O)O)[C@]2(COP(=O)(O)O)C[C@H]12
P2Y purinoceptor 1 [1]
  Ki: 2.5 nM
P2Y purinoceptor 1 [2]
  IC50: 52 nM

## CNc1nc(SC)nc2c1ncn2[C@H]1C[C@H](OP(=O)(O)O)[C@]2(COP(=O)(O)O)C[C@H]12
P2Y purinoceptor 1 [1]
  Ki: 91 nM
P2Y purinoceptor 1 [2]
  IC50: 221 nM

## CCCC/C=C/c1nc(NC)c2ncn([C@H]3C[C@H](OP(=O)(O)O)[C@]4(COP(=O)(O)O)C[C@H]34)c2n1
P2Y purinoceptor 1 [1]
  Ki: 330 nM
P2Y purinoceptor 1 [2]
  IC50: 1870 nM

## CNc1nc(C)nc2c1ncn2[C@H]1C[C@H](OP(=O)(O)O)[C@]2(COP(=O)(O)O)C[C@H]12
P2Y purinoceptor 1 [1]
  Ki: 3.6 nM
P2Y purinoceptor 1 [2]
  IC50: 49 nM

## CNc1nc(F)nc2c1ncn2[C@H]1C[C@H](OP(=O)(O)O)[C@]2(COP(=O)(O)O)C[C@H]12
P2Y purinoceptor 1 [1]
  Ki: 45 nM
P2Y purinoceptor 1 [2]
  IC50: 356 nM

## CCCCCCc1nc(NC)c2ncn([C@H]3C[C@H](OP(=O)(O)O)[C@]4(COP(=O)(O)O)C[C@H]34)c2n1
P2Y purinoceptor 1 [1]
  Ki: 80 nM
P2Y purinoceptor 1 [2]
  IC50: 452 nM

## Nc1nc(I)nc2c1ncn2C1CC(OP(=O)(O)O)[C@]2(COP(=O)(O)O)C[C@H]12 (stereo partly specified)
P2Y purinoceptor 1 [1]
  Ki: 12.6 nM
P2Y purinoceptor 1 [2]
  IC50: 87 nM

## CNc1nc([Se]C)nc2c1ncn2C1CC(OP(=O)(O)O)[C@]2(COP(=O)(O)O)C[C@H]12 (stereo partly specified)
P2Y purinoceptor 1 [1]
  Ki: 35 nM
P2Y purinoceptor 1 [2]
  IC50: 377 nM

## CNc1nc(I)nc2c1ncn2[C@H]1C[C@H](OP(=O)(O)O)[C@]2(COP(=O)(O)O)C[C@H]12
P2Y purinoceptor 1 [1]
  Ki: 0.78 nM
P2Y purinoceptor 1 [2]
  IC50: 8.4 nM
